The test system of data set [1] is Escherichia coli. Kind of data set: Potentiation of meropenem-induced antibacterial activity against Escherichia coli TG1 transformed with IncX3 plasmid expressing blaNDM-1 assessed as bacterial growth inhibition by measuring meropenem MIC incubated for overnight by CLSI protocol based assay. It counts as functional. The following applies: time 12 hrs.
For data set [2], the system named is Escherichia coli. The data set is described as follows: Synergistic antibacterial activity against Escherichia coli TG1 transformed with IncX3 plasmid expressing blaNDM-1 assessed as fractional inhibitory concentration index in presence of meropenem incubated for overnight by CLSI protocol based assay. Type of data set: functional. Particulars: time 12 hrs. The essentials:
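FIC index from MICs of compound alone, meropenem alone, and the 1:1 (mass) compound–meropenem combination, read by eye after overnight incubation in a CLSI-based assay. FIC index = MICcombo/MICcpd + MICcombo/MICMem. FIC index ≤0.5 counted as synergy. At least triplicate assays. Clinical NDM-1 isolates for 17-39; E. coli TG1 carrying the IncX3 blaNDM-1 plasmid for 15.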

For data set [3], the system named is Escherichia coli. Kind of data set: Synergistic antibacterial activity against Escherichia coli TG1 transformed with IncX3 plasmid expressing blaNDM-1 assessed as ratio of negative logarithm of fractional inhibitory concentration index to non-hydrogen atom in presence of meropenem incubated for overnight by CLSI protocol based assay. Particulars: time 12 hrs. Type of data set: functional. The essentials: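 In E. coli TG1 carrying the IncX3 blaNDM-1 plasmid, the FIC index was taken from overnight CLSI-based MICs of compound, meropenem and their 1:1 mass mixture, read by eye. Synergistic efficiency = −ln(FIC index) divided by the number of non-hydrogen atoms. At least triplicate assays.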

Data set [4] can be described thus: Growth inhibition of Escherichia coli TG1 transformed with IncX3 plasmid expressing blaNDM-1 incubated for overnight by CLSI protocol based assay. The following applies: 12 h.

These results are taken from ChEMBL document CHEMBL4673212, “Investigation of synergistic antimicrobial effects of the drug combinations of meropenem and 1,2-benzisoselenazol-3(2H)-one derivatives on carbapenem-resistant Enterobacteriaceae producing NDM-1” (Eur J Med Chem, 2018).

Values after ≈ are worked out from the molar mass of the structure shown. Bounds are passed on as bounds.

For the compound `O=C(O)c1cccc(-n2[se]c3ccccc3c2=O)c1`, the values for the MIC in data set [1] and in data set [4] were 8 µg/mL and 32 µg/mL (≈ 101 µM), respectively. Besides, in data set [2], the “fractional inhibitory concentration index (FICI)” value was found to be 0.375. Further, the Ratio in data set [3] amounted to 0.052.
For `O=C(NCCn1[se]c2ccccc2c1=O)c1ccccc1`, in that order: 16 µg/mL, “>= 128 ug ml-1”, 0.375 and 0.047.
On to `CN(C)CCn1[se]c2ccccc2c1=O`, for which the MIC in data set [1] is 16 µg/mL; in data set [4], “>= 128 ug ml-1”. The “fractional inhibitory concentration index (FICI)” value in data set [2] came to 0.375. Further, in data set [3], the Ratio was found to be 0.065.
On to `CC(C)(CC(=O)NCCn1[se]c2ccccc2c1=O)C(F)(F)F`, for which the MIC in data set [1] is 8 µg/mL; in data set [4] it was “>= 128 ug ml-1”. Moreover, the “fractional inhibitory concentration index (FICI)” value in data set [2] is 0.188. The Ratio in data set [3] is on record as 0.073.
On to `COc1ccc(Cn2[se]c3ccccc3c2=O)cc1`, for which the figures for the MIC in data set [1] and in data set [4] were 8 µg/mL and “>= 128 ug ml-1”, respectively. Further, the “fractional inhibitory concentration index (FICI)” value in data set [2] amounted to 0.188. The Ratio in data set [3] is 0.088.
Regarding `CC(C)(OC(=O)NCCCn1[se]c2ccccc2c1=O)C(F)(F)F`, the MIC was 8 µg/mL in data set [1] and “>= 128 ug ml-1” in data set [4]. In data set [2], the “fractional inhibitory concentration index (FICI)” value was determined as 0.188. The Ratio in data set [3] was found to be 0.07.
With `O=C1N[Se]c2ccccc2C(=O)N1`, the MIC in data set [1] came out at 8 µg/mL; in data set [4], 64 µg/mL (≈ 265 µM). The “fractional inhibitory concentration index (FICI)” value in data set [2] worked out at 0.25. In addition, the Ratio in data set [3] was 0.107.
Regarding `COc1ccc(-n2[se]c3ccccc3c2=O)cc1`, the MIC is 16 µg/mL in data set [1] and “>= 128 ug ml-1” in data set [4]. The “fractional inhibitory concentration index (FICI)” value in data set [2] was 0.375. Besides, the Ratio in data set [3] is on record as 0.054.
As to `CC(C)c1ccc(-n2[se]c3ccccc3c2=O)cc1`, the values for the MIC in data set [1] and in data set [4] were 16 µg/mL and “>= 128 ug ml-1”, respectively. The “fractional inhibitory concentration index (FICI)” value in data set [2] is given as 0.375. Moreover, in data set [3], the Ratio is reported as 0.052.
In the case of `CCN1CCC[C@@H]1Cn1[se]c2ccccc2c1=O`, the MIC in data set [1] was 16 µg/mL; in data set [4], 64 µg/mL (≈ 207 µM). Besides, in data set [2], the “fractional inhibitory concentration index (FICI)” value amounted to 0.5. In addition, the Ratio in data set [3] came out at 0.039.
On the same counts, the results for `Cl.NCCn1[se]c2ccccc2c1=O` are 4 µg/mL, 4 µg/mL, 1.063 and -0.005.
Turning to `O=C(O)c1ccc(-n2[se]c3ccccc3c2=O)cc1`, the MIC turned out to be 4 µg/mL in data set [1] and 64 µg/mL (≈ 201 µM) in data set [4]. Besides, in data set [2], the “fractional inhibitory concentration index (FICI)” value was 0.125. The Ratio in data set [3] is on record as 0.109.
Consider `O=c1c2ccccc2[se]n1C1CCCCC1`, for which the MIC in data set [1] turned out to be 8 µg/mL; in data set [4] it was 64 µg/mL (≈ 228 µM). In addition, the “fractional inhibitory concentration index (FICI)” value in data set [2] was 0.25. In data set [3], the Ratio came to 0.087.
Turning to `O=C(NCCn1[se]c2ccccc2c1=O)OCc1ccccc1`, the results for the MIC in data set [1] and in data set [4] were 16 µg/mL and “>= 128 ug ml-1”, respectively. In data set [2], the “fractional inhibitory concentration index (FICI)” value is reported as 0.375. Also, the Ratio in data set [3] worked out at 0.043.
Consider `O=C1CC[Se]N1c1ccccc1`, for which the values for the MIC in data set [1] and in data set [4] were 32 µg/mL and “>= 128 ug ml-1”, respectively. Moreover, the “fractional inhibitory concentration index (FICI)” value in data set [2] was found to be 0.75. Moreover, in data set [3], the Ratio came out at 0.024.
For `O=c1c2ccccc2[se]n1CCO`, in that order: 16 µg/mL, 32 µg/mL (≈ 132 µM), 0.75 and 0.022.
Consider `CCN1CCC[C@H]1Cn1[se]c2ccccc2c1=O`, for which the MIC came out at 16 µg/mL in data set [1] and 64 µg/mL (≈ 207 µM) in data set [4]. Moreover, the “fractional inhibitory concentration index (FICI)” value in data set [2] is given as 0.5. Further, the Ratio in data set [3] is given as 0.039.
`O=c1c2ccccc2[se]n1CCNCc1ccccc1`: the MIC was 8 µg/mL in data set [1] and “>= 128 ug ml-1” in data set [4]. For the same compound, the “fractional inhibitory concentration index (FICI)” value in data set [2] was determined as 0.188. For the same compound, in data set [3], the Ratio was found to be 0.084.
Take `C[C@H](C(=O)N[C@H](C)C(=O)O)n1[se]c2ccccc2c1=O`: the MIC in data set [1] is 16 µg/mL; in data set [4], “>= 128 ug ml-1”. The “fractional inhibitory concentration index (FICI)” value in data set [2] turned out to be 0.375. Besides, the Ratio in data set [3] worked out at 0.049.
Turning to `Cc1ccc(C(=O)NCCn2[se]c3ccccc3c2=O)cc1`, the MIC in data set [1] is 8 µg/mL; in data set [4], “>= 128 ug ml-1”. Also, in data set [2], the “fractional inhibitory concentration index (FICI)” value is 0.188. Moreover, the Ratio in data set [3] was 0.076.
With `COc1cccc(C(=O)n2[se]c3ccccc3c2=O)c1`, the MIC in data set [1] is 8 µg/mL; in data set [4], “>= 128 ug ml-1”. Also, in data set [2], the “fractional inhibitory concentration index (FICI)” value was determined as 0.188. Further, in data set [3], the Ratio is reported as 0.084.
As to `O=C(NCCn1[se]c2ccccc2c1=O)c1ccc(F)cc1F`, the figures for the MIC in data set [1] and in data set [4] were 32 µg/mL and “>= 128 ug ml-1”, respectively. Also, the “fractional inhibitory concentration index (FICI)” value in data set [2] came out at 0.75. Further, the Ratio in data set [3] was found to be 0.013.
With `O=c1c2ccccc2[se]n1CCN1CCOCC1`, the MIC in data set [1] was determined as 16 µg/mL; in data set [4], 64 µg/mL (≈ 206 µM). Further, the “fractional inhibitory concentration index (FICI)” value in data set [2] is reported as 0.5. Moreover, in data set [3], the Ratio amounted to 0.039.
On to `COc1ccc(-n2[se]c3ccccc3c2=O)cc1Cl`, for which the MIC in data set [1] is 32 µg/mL; in data set [4], “>= 128 ug ml-1”. Further, the “fractional inhibitory concentration index (FICI)” value in data set [2] was found to be 0.75. Besides, the Ratio in data set [3] is recorded as 0.015.
For `O=c1c2ccccc2[se]n1Cc1cccc(N2CCCCC2)c1`, in that order: 16 µg/mL, “>= 128 ug ml-1”, 0.375 and 0.043.
Take `O=c1c2ccccc2[se]n1Cc1ccccc1`: the values for the MIC in data set [1] and in data set [4] were 8 µg/mL and 32 µg/mL (≈ 111 µM), respectively. The “fractional inhibitory concentration index (FICI)” value in data set [2] is on record as 0.375. The Ratio in data set [3] stood at 0.058.
In data set [4], `C[C@@H](O)[C@H]1C(=O)N2C(C(=O)O)=C(S[C@@H]3CN[C@H](C(=O)N(C)C)C3)[C@H](C)[C@H]12` [MEROPENEM] returned an MIC of 64 µg/mL (≈ 167 µM).
Turning to `O=c1c2ccccc2[se]n1CCCn1ccnc1`, the MIC is 16 µg/mL in data set [1] and “>= 128 ug ml-1” in data set [4]. In addition, the “fractional inhibitory concentration index (FICI)” value in data set [2] stood at 0.375. The Ratio in data set [3] worked out at 0.054.
As for `O=c1c2ccccc2[se]n1-c1ccc(CO)cc1`, the results for the MIC in data set [1] and in data set [4] were 16 µg/mL and “>= 128 ug ml-1”, respectively. For the same compound, the “fractional inhibitory concentration index (FICI)” value in data set [2] is 0.375. For the same compound, the Ratio in data set [3] was 0.054.
For `CCN(CC)CCCC(C)n1[se]c2ccccc2c1=O` (configuration not stated), in that order: 8 µg/mL, “>= 128 ug ml-1”, 0.188 and 0.084.
Take `O=c1c2ccccc2[se]n1-c1ccc(Cl)cc1`: the MIC is 4 µg/mL in data set [1] and “>= 128 ug ml-1” in data set [4]. Further, in data set [2], the “fractional inhibitory concentration index (FICI)” value is listed as 0.094. The Ratio in data set [3] stood at 0.139.
Regarding `CC1CN(CCn2[se]c3ccccc3c2=O)CC(C)O1` (configuration not stated), the MIC in data set [1] was 16 µg/mL; in data set [4], “>= 128 ug ml-1”. Besides, the “fractional inhibitory concentration index (FICI)” value in data set [2] was 0.375. The Ratio in data set [3] amounted to 0.049.
`O=c1c2ccccc2[se]n1CCC1CCOCC1`: the MIC is 8 µg/mL in data set [1] and “>= 128 ug ml-1” in data set [4]. In addition, in data set [2], the “fractional inhibitory concentration index (FICI)” value is reported as 0.188. Besides, in data set [3], the Ratio was 0.084.
Turning to `O=C(NCCn1[se]c2ccccc2c1=O)c1cccs1`, the MIC in data set [1] is 8 µg/mL; in data set [4], “>= 128 ug ml-1”. Also, the “fractional inhibitory concentration index (FICI)” value in data set [2] is 0.188. The Ratio in data set [3] is 0.084.
Take `CCCC[n+]1ccn(CCCn2[se]c3ccccc3c2=O)c1`: the MIC was 8 µg/mL in data set [1] and “>= 128 ug ml-1” in data set [4]. Also, the “fractional inhibitory concentration index (FICI)” value in data set [2] came to 0.188. The Ratio in data set [3] is reported as 0.076.
For `COP(=O)(NCCn1[se]c2ccccc2c1=O)OC`, in that order: 8 µg/mL, “>= 128 ug ml-1”, 0.188 and 0.084.
As to `C#CCn1[se]c2ccccc2c1=O`, the MIC in data set [1] amounted to 8 µg/mL; in data set [4], 64 µg/mL (≈ 271 µM). Also, the “fractional inhibitory concentration index (FICI)” value in data set [2] is given as 0.25. In addition, the Ratio in data set [3] was 0.107.
For `O=c1c2ccccc2[se]n1S(=O)(=O)c1ccc(Cl)cc1`, in that order: 16 µg/mL, “>= 128 ug ml-1”, 0.375 and 0.049.
On to `Cl.NCCCn1[se]c2ccccc2c1=O`, for which the MIC in data set [1] turned out to be 2 µg/mL; in data set [4], 8 µg/mL. Moreover, the “fractional inhibitory concentration index (FICI)” value in data set [2] is 0.281. Also, the Ratio in data set [3] was 0.091.
In the case of `O=c1c2ccccc2[se]n1CCN1CCCCC1`, the MIC in data set [1] is 16 µg/mL; in data set [4], “>= 128 ug ml-1”. Besides, in data set [2], the “fractional inhibitory concentration index (FICI)” value turned out to be 0.375. Besides, in data set [3], the Ratio is 0.054.
